Source: PMC5615155 (Toxicology Reports, 2017)
Where “and” joins values, the source holds several entries; their conditions need not be identical. Equal values may be shown once. Entries after “also recorded” stand apart in the source; their conditions may differ.

Assays:
[1] = excretion in feces and urine; assay type: in vivo, Sprague-Dawley rats
[2] = in vitro microsomal metabolism; assay type: in vitro ADME, human; conditions: 10 μM, 0.5 mg/mL, +NADPH, 120 min
[3] = tested on: 68 receptor binding assays for GPCRs, ion channels, nuclear receptors, transporters; test: receptor lead profiling panel; conditions: 10 μM
CYP2C19 = CYP2C19 (Homo sapiens, UniProt P33261); test: CYP inhibition, spectrofluorimetric; assay type: biochemical; conditions: recombinant human CYP2C19 expressed in insect Sf9 cells
How it was run: (§1)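 Inhibition was assayed with recombinant human CYP isoforms expressed in insect Sf9 cells. Turnover of spectrofluorimetric substrates was read by fluorescence. Test compound was tested at a single concentration of 10 μM.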

[4] = tested on: human peripheral blood lymphocytes (HPBL); test: in vitro micronucleus test; assay type: cell-based
How it was run: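 HPBL micronucleus test per OECD 487, GLP. Exposures: 4 h −S9, 4 h +S9 (Aroclor 1254-induced male rat liver), 24 h −S9. DMSO solvent; positive controls vinblastine (−S9) and cyclophosphamide (+S9). 4 h cultures were washed, then 20 h in cytochalasin B 6.0 μg/mL. Dose range from preliminary toxicity test (0.2–2000 μg/mL). Duplicate cultures: CBPI from ≥1000 cells; ≥2000 binucleated cells scored.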

[5] = 28-day dose-range finding dietary toxicity study; assay type: in vivo, CD [Crl:CD(SD)] rats
How it was run: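 This 28-day dose-range-finding study used CD [Crl:CD(SD)] rats, 8/sex/group. Rats received test compound continuously in the diet at nominal 10, 30 or 100 mg/kg bw/day; controls got untreated diet. Dietary concentration (ppm) was adjusted weekly from body weight and food consumption to keep mg/kg bw/day doses constant. NOAEL was set from the 28-day findings.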

[6] = in vitro microsomal metabolism; assay type: in vitro ADME, Sprague-Dawley rat; conditions: 10 μM, 0.5 mg/mL, +NADPH, 120 min
CYP2C9 = CYP2C9 (Homo sapiens, UniProt P11712); test: CYP inhibition, spectrofluorimetric; assay type: biochemical; conditions: recombinant human CYP2C9 expressed in insect Sf9 cells
How it was run: as §1

[7] = definitive developmental toxicity study; assay type: in vivo, Crl:CD(SD) rats
How it was run: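 For the definitive developmental toxicity study, bred female Sprague-Dawley rats, 25/group, were given the sulfate salt of the test compound by oral gavage at 250, 500 or 1000 mg/kg bw/day, with a control group. Per litter, corpora lutea, implantation sites, pre- and post-implantation loss, live and dead fetuses, resorptions (early/late), fetal sex and fetal body weight were recorded.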

[8] = 13-week dietary toxicity study; assay type: in vivo, CD [Crl:CD(SD)] rats
[9] = 140 mg/kg bw/day females, p < 0.05

CYP2C19, sequence (P33261 whole entry, canonical isoform): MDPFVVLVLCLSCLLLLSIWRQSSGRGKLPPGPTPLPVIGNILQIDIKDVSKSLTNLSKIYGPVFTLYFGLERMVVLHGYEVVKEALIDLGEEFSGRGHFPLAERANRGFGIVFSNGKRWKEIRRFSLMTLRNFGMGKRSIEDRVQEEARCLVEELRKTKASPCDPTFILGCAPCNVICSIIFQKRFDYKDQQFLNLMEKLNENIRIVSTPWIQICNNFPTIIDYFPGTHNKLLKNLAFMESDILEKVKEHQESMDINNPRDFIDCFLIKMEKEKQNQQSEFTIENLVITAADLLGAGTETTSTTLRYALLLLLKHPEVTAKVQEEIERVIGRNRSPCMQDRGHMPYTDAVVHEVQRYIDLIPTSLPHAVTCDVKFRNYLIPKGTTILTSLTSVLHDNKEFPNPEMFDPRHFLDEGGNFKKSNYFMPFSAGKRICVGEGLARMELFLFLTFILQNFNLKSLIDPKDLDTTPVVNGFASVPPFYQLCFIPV
CYP2C9, sequence (P11712 whole entry): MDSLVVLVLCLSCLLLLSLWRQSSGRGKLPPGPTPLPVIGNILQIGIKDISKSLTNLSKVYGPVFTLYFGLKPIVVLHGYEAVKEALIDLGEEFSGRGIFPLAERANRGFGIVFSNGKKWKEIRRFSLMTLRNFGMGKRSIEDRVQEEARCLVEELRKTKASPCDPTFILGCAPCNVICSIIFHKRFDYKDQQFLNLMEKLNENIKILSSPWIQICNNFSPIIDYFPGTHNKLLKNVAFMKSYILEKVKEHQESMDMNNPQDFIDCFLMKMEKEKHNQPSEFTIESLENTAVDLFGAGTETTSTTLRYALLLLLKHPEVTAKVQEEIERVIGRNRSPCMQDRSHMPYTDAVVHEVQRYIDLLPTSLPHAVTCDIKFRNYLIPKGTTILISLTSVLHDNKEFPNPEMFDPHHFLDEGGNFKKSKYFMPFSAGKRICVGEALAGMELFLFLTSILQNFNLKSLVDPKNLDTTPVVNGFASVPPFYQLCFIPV

## Cc1cc(C(=O)NC(C)(C)COc2cccc3c2C(N)=NS(=O)(=O)N3)cc(C)n1 [S2218, N-(1-((4-amino-2,2-dioxido-1H-benzo[c][1,2,6]thiadiazin-5-yl)oxy)-2-methylpropan-2-yl)-2,6-dimethylisonicotinamide]
[1]; feces + urine, female, 0–72 h
  % Recovery of S2218: 90.0% and 90.0 ± 7.5%
[1]; feces + urine, male, 0–72 h
  % Recovery of S2218: 82.1% and 82.1 ± 15.4%
[1]; feces + urine, overall (M+F), 0–72 h
  % Recovery of S2218: 86.07%
[1]; feces, female, 0–24 h
  % Recovery of S2218: 82.19% and 82.19 ± 10.89%
[1]; feces, female, 0–72 h
  % Recovery of S2218: 89.79% and 89.79 ± 7.63%
[1]; feces, female, 24–48 h
  % Recovery of S2218: 7.504 ± 6.517%
[1]; feces, female, 48–72 h
  % Recovery of S2218: 0.152 ± 0.062%
[1]; feces, male, 0–24 h, S8069 10 mg/kg bw oral
  % Recovery of S2218: 76.68% and 76.68 ± 13.82%
[1]; feces, male, 0–72 h
  % Recovery of S2218: 82.08% and 82.08 ± 15.35%
[1]; feces, male, 24–48 h
  % Recovery of S2218: 5.247 ± 4.432%
[1]; feces, male, 48–72 h
  % Recovery of S2218: 0.298 ± 0.225%
[1]; urine, female, 0–24 h
  % Recovery of S2218: 0.202 ± 0.216%
[1]; urine, female, 0–72 h
  % Recovery of S2218: 0.230% and 0.230 ± 0.252%
[1]; urine, female, 24–48 h
  % Recovery of S2218: 0.020 ± 0.027%
[1]; urine, female, 48–72 h
  % Recovery of S2218: 0.008 ± 0.010%
[1]; urine, male, 0–24 h
  % Recovery of S2218: 0.036 ± 0.025%
[1]; urine, male, 0–72 h
  % Recovery of S2218: 0.044% and 0.044 ± 0.022%
[1]; urine, male, 24–48 h
  % Recovery of S2218: 0.007 ± 0.004%
[1]; urine, male, 48–72 h
  % Recovery of S2218: 0.001 ± 0.001%
[1]; urine, overall (M+F), 0–72 h
  % Recovery of S2218: 0.137%
[2]
  % MS (EIC) peak area of parent relative to time 0: 98.4 ± 0.4%
[3]
  inhibition or stimulation in lead profiling receptor screen: < 50%
CYP2C19
  inhibition at 10 μM: ≤ 7%
[4]; 250–1000 μg/mL, 24 h exposure, −S9
  Micronucleus formation (in vitro), result: negative for the induction of micronuclei
[4]; 500–2000 μg/mL, 4 h exposure, ±S9
  Micronucleus formation (in vitro), result: neither clastogenic nor aneugenic; also recorded: negative for the induction of micronuclei
[4]; micronucleus assay, any dose, three treatment conditions
  cytotoxicity (55 ± 5% CBPI relative to vehicle control): not observed
[4]; non-activated 24 h exposure
  concentration with visible precipitate: ≥ 1000 µg/mL
[4]; non-activated and S9-activated 4 h exposure
  concentration with visible precipitate: 2000 µg/mL
[5]; 10, 30, 100 mg/kg bw/day food ad-mix
  Findings: Slight increase in food consumption and mean body weight in males at 10 and 30 mg/kg bw/day
[5]; both, CD [Crl:CD(SD)], rat, in vivo, oral
  NOAEL at 28 days: 100 mg/kg/day
[6]
  % MS (EIC) peak area of parent relative to time 0: 96.5 ± 0.4%
CYP2C9
  inhibition at 10 μM: ≤ 7%

## Cc1cc(C(=O)NC(C)(C)COc2cccc3c2C(N)=NS(=O)(=O)N3)cc(C)n1.O=S(=O)(O)O [S8069]
[7]; 250 mg/kg bw/d, Mean
  Corpora Lutea: 15.1
  Dead Fetuses: 0.0
  Fetal Wt.: 5.9 g
  Fetuses, Sex F: 7.2
  Fetuses, Sex M: 6.6
  Implant. Sites: 14.8
  Post-Implant. Loss: 1.0
  Pre-Implant. Loss: 0.4
  Resorptions, Early: 1.0
  Resorptions, Late: 0.0
  Viable Fetuses: 13.8
[7]; 250 mg/kg bw/d, Total
  Corpora Lutea: 363
  Dead Fetuses: 0
  Fetuses, Sex F: 173
  Fetuses, Sex M: 158
  Implant. Sites: 354
  Post-Implant. Loss: 23
  Pre-Implant. Loss: 9
  Resorptions, Early: 23
  Resorptions, Late: 0
  Viable Fetuses: 331
[7]; 500 mg/kg bw/d, Mean
  Corpora Lutea: 16.1
  Dead Fetuses: 0.0
  Fetal Wt.: 5.6 g
  Fetuses, Sex F: 8.2
  Fetuses, Sex M: 6.6
  Implant. Sites: 15.4
  Post-Implant. Loss: 0.7
  Pre-Implant. Loss: 0.7
  Resorptions, Early: 0.7
  Resorptions, Late: 0.0
  Viable Fetuses: 14.7
[7]; 500 mg/kg bw/d, Total
  Corpora Lutea: 370
  Dead Fetuses: 0
  Fetuses, Sex F: 188
  Fetuses, Sex M: 151
  Implant. Sites: 355
  Post-Implant. Loss: 16
  Pre-Implant. Loss: 15
  Resorptions, Early: 16
  Resorptions, Late: 0
  Viable Fetuses: 339
[7]; 500 mg/kg bw/day
  malformations, fetuses (litters): 4(4)
  skeletal malformations, fetuses (litters): 3(3)
  visceral malformations, fetuses (litters): 3(3)
[7]; 1000 mg/kg bw/d, Mean
  Corpora Lutea: 15.1
  Dead Fetuses: 0.0
  Fetal Wt.: 5.6 g
  Fetuses, Sex F: 7.0
  Fetuses, Sex M: 7.3
  Implant. Sites: 14.6
  Post-Implant. Loss: 0.3
  Pre-Implant. Loss: 0.6
  Resorptions, Early: 0.3
  Resorptions, Late: 0.0
  Viable Fetuses: 14.3
[7]; 1000 mg/kg bw/d, Total
  Corpora Lutea: 348
  Dead Fetuses: 0
  Fetuses, Sex F: 160
  Fetuses, Sex M: 168
  Implant. Sites: 335
  Post-Implant. Loss: 7
  Pre-Implant. Loss: 13
  Resorptions, Early: 7
  Resorptions, Late: 0
  Viable Fetuses: 328
[7]; 1000 mg/kg bw/day
  malformations, fetuses (litters): 1(1)
  visceral malformations, fetuses (litters): 1(1)
[7]; 1000 mg/kg bw/day, GD 8–17
  females with rales 1 h following dose: 6
[7]; 1000 mg/kg bw/day, GD 12–16
  females with salivation at time of dose: 4
[7]; 1000 mg/kg bw/day, Gestation Day 8–9
  mean maternal body weight loss: 2 g
[7]; test article-treated groups
  external malformations: no external malformations observed
[8]; 140 mg/kg bw/day females, p < 0.01
  pituitary/brain weight decrease vs control: 17.7%
[8]; [9]
  kidney/brain weight decrease vs control: 8.1%
  liver/brain weight decrease vs control: 9.8%
  pituitary gland mean absolute weight decrease vs control: 15.1%
  pituitary/body weight decrease vs control: 14.6%
[8]; 140 mg/kg bw/day females, p > 0.05
  brain weight increase relative to control: 3.4%
[8]; 30, 70, 140 mg/kg bw/day food ad-mix
  Findings: No test-article related findings
[8]; rat, in vivo
  margin of safety (NOAEL 140 mg/kg bw/day vs PADI 47 μg/kg bw/day): > 2975 fold
